From article PMC12166265 (Clinical Pharmacology and Therapeutics, 2025)
Read-outs that look alike come from different tables or passages of the source.

What was measured:
OATP1B1 [1] = molecular target: T1, OATP1B1 (Homo sapiens, UniProt Q9Y6L6); type: cell-based; details: HEK293 OATP1B1 cells
T1 sequence (Q9Y6L6 1-691): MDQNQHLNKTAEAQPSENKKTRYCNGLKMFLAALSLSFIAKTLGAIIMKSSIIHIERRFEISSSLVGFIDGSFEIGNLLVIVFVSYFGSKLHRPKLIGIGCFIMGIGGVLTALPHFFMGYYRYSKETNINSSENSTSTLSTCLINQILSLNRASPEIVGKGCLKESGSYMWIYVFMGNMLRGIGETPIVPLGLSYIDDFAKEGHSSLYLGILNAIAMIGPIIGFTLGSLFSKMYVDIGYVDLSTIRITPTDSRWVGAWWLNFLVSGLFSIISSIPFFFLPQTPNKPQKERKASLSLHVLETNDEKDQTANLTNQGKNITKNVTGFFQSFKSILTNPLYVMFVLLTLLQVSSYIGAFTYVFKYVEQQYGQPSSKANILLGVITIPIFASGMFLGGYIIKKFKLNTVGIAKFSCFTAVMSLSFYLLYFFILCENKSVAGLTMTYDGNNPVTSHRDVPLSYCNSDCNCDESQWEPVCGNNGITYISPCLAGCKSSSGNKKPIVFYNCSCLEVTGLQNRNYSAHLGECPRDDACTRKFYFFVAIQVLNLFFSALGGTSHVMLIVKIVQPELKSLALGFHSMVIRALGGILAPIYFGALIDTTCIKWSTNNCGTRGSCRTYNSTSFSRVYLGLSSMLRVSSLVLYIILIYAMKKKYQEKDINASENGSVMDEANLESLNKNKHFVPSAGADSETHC
How it was run: (§1)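 Transporter-overexpressing HEK293 cells were cultured in DMEM with 10% FBS, 1% penicillin/streptomycin and selection antibiotics at 37°C, 5% CO₂. Test compounds were screened at 10 μM and 30 μM, and uptake was quantified as normalised peak areas. For OATP1B1/1B3, uptake was compared with empty-vector cells, and for OATP1B1 also with cells treated with the inhibitor cyclosporine A.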

[2] = type: in vivo, human; details: for AUC(0-t): geometric mean (90% CI)
P-gp = P-gp (Homo sapiens, UniProt P08183); experiment: Inhibitor screening of [3H]digoxin accumulation in HEK293 cells expressing P-gp; type: cell-based
How it was run: (§2)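 HEK293 lines overexpressing the named transporter were grown in DMEM with 10% FBS, 1% penicillin/streptomycin and line-specific selection antibiotics, at 37°C, humidified, 5% CO₂. Cell-based uptake assays measured inhibition of transporter activity.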

BCRP [3] = molecular target: T2, BCRP (Homo sapiens, UniProt Q9UNQ0); type: cell-based
T2 sequence (Q9UNQ0 1-655): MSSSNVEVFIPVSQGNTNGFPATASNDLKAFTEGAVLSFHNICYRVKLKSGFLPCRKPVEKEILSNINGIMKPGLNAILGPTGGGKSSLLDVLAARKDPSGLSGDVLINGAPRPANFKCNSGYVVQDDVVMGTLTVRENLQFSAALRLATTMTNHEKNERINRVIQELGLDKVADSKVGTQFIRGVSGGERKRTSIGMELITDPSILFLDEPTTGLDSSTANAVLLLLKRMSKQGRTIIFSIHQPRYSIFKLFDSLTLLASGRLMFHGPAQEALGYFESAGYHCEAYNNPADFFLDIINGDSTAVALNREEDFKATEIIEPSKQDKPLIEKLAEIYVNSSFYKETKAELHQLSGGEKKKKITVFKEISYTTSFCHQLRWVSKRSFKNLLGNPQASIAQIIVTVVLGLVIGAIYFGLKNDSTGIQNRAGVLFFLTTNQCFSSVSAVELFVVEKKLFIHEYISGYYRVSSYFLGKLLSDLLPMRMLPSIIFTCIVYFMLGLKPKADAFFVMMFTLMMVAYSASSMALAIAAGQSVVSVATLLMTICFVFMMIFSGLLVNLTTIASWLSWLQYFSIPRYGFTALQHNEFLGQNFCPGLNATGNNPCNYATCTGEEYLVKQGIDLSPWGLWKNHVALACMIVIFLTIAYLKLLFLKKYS
How it was run: as §1

ABCG2 p.Q141K variant = type: in vivo, human; details: two p.Q141K (CA) vs nine REF (CC) individuals; T = 0 h
How it was run: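 Open-label fixed-sequence crossover in 11 healthy non-smoking adults aged 18–64. Single oral rosuvastatin 10 mg given after an overnight fast, with fasting continued 4 h. Heparinised venous plasma was stored at −70°C and analysed by LC–MS. ABCG2 c.421C>A was genotyped blind by PCR and Sanger sequencing. Nine CC and two CA subjects were compared at T = 0 h and by noncompartmental PK, using log-transformed geometric means and unpaired t-tests.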

OATP1B3 [4] = molecular target: T3, OATP1B3 (Homo sapiens, UniProt Q9NPD5); experiment: Substrate screening in HEK293 cells expressing OATP1B3; type: cell-based
T3 sequence (Q9NPD5 1-702): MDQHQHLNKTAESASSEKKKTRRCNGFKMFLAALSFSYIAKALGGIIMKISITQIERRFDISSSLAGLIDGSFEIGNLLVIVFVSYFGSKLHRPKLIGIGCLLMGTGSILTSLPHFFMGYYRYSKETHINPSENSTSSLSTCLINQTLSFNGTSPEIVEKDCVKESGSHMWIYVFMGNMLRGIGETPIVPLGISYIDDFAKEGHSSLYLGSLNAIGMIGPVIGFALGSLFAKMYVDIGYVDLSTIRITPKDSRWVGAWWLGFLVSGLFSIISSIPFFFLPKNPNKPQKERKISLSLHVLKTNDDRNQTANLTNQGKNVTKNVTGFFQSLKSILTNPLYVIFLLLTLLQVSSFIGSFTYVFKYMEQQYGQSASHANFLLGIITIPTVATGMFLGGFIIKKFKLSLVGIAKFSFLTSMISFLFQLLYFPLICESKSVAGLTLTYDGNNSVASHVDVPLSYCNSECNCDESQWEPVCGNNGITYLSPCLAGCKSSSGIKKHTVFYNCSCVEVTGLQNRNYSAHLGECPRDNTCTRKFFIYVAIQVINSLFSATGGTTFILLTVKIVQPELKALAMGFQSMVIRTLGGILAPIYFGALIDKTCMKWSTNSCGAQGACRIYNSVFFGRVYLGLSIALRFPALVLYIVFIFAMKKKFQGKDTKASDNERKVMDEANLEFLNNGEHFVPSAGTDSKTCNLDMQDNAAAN
How it was run: as §1

hepatic BCRP = details: intravenous ceftriaxone as model; cited from earlier work
RFVT1 = molecular target: T4, RFVT1 (Homo sapiens, UniProt Q9NWF4); type: cell-based
T4 sequence (Q9NWF4 1-448): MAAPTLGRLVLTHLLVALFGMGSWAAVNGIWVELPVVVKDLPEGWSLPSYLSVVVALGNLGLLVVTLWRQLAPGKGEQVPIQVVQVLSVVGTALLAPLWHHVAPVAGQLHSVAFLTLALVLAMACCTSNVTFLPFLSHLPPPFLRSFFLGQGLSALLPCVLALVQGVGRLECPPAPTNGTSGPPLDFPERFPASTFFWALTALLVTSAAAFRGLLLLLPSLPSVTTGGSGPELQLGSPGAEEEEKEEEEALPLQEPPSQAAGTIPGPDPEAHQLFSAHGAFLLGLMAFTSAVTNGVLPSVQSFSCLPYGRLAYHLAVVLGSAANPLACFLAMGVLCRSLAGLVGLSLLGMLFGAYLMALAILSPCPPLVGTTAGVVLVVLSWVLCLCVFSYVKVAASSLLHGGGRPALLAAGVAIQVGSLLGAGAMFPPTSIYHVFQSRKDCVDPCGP
How it was run: as §2

RFVT3 = molecular target: T5, RFVT3 (Homo sapiens, UniProt Q9NQ40); type: cell-based
T5 sequence (Q9NQ40 1-469): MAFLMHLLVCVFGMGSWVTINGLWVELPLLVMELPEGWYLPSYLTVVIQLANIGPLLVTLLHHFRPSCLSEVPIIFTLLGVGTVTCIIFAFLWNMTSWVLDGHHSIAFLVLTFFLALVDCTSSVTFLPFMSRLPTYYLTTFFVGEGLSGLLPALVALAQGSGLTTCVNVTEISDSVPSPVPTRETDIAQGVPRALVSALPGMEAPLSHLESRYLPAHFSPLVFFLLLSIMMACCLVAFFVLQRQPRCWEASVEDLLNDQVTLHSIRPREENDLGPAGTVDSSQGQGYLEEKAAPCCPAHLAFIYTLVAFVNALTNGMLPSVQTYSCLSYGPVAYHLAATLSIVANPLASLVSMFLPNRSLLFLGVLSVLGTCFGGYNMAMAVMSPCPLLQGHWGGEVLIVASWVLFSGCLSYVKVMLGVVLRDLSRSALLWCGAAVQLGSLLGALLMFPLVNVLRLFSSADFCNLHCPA
How it was run: as §2

OATP1B3 [5] = molecular target: T3, OATP1B3; type: cell-based
How it was run: as §2

BCRP [6] = molecular target: T2, BCRP; type: biochemical
OATP1B1 [7] = molecular target: T1, OATP1B1; type: cell-based
How it was run: as §2

RFVT2 = molecular target: T6, RFVT2 (Homo sapiens, UniProt Q9HAB3); type: cell-based
T6 sequence (Q9HAB3 1-445): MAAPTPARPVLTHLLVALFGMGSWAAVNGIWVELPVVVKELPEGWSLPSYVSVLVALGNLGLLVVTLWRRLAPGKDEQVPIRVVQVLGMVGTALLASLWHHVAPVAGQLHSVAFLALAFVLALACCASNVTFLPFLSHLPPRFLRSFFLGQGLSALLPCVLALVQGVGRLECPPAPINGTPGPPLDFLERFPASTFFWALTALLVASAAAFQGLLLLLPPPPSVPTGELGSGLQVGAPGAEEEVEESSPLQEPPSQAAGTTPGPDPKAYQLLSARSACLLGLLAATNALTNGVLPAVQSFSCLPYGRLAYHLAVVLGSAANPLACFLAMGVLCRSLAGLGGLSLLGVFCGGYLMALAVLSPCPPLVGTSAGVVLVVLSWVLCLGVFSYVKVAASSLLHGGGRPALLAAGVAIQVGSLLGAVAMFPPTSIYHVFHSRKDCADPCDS
How it was run: as §2

[8] = both, human, plasma, oral, 10 mg

Sequence of P-gp (P08183 whole entry): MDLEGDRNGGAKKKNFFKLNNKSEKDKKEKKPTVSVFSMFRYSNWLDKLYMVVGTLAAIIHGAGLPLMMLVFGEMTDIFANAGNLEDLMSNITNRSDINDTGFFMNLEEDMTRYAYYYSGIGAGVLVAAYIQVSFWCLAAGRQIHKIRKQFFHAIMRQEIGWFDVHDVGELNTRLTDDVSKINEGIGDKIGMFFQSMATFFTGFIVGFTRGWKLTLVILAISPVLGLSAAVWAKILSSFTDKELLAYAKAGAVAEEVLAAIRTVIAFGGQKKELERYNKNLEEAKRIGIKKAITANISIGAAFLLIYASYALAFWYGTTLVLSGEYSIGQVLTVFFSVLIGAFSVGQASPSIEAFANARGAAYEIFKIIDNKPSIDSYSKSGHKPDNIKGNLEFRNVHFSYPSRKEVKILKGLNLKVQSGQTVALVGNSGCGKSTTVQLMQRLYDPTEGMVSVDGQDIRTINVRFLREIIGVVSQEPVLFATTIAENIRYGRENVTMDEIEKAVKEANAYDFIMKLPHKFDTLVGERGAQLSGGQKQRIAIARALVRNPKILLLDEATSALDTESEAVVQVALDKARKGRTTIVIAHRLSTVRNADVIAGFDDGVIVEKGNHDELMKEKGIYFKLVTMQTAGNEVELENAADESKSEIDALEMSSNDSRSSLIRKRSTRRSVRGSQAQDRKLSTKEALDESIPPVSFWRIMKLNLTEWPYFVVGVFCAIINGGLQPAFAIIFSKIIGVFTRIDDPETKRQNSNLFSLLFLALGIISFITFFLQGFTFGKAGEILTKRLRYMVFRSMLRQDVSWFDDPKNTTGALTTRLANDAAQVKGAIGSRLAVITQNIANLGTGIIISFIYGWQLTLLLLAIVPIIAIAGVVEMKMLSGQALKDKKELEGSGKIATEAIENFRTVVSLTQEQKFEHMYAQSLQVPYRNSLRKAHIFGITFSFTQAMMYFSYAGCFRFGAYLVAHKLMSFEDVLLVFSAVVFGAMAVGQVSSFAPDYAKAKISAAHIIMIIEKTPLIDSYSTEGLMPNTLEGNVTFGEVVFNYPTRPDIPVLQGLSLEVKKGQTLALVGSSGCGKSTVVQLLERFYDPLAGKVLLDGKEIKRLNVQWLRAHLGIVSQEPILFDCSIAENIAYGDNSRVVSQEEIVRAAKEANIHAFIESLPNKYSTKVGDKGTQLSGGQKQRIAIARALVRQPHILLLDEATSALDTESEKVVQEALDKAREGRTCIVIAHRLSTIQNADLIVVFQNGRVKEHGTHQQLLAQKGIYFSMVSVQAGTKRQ

In the case of `O=C(O)c1c(O)c(Cl)cc(Br)c1O` [BCDBA, 3‐bromo‐5‐chloro‐2,6‐dihydroxybenzoic acid], the OATP1B1 substrate classification (OATP1B1 [1]) is reported as “not substrates”, the “AUC0−24, geometric mean ratio (90% CI) of rosuvastatin + eltrombopag arm to rosuvastatin alone arm” value ([2]; both, human, plasma, oral) is reported as 0.95 (0.89–1.02); P = 0.38 and the C0 at 0 h ([2]; both, human, plasma, oral) is reported as 0.57 ng/mL. For the same molecule, the Cmax ([2]; both, human, plasma, oral) was 0.7 ng/mL, the C0 at 0 h [2, 8] was 0.64 ng/mL and the Cmax [2, 8] was 0.7 ng/mL. The AUC(0-t) ([2]; both, human, plasma, oral, 10 mg, AUC0−4, rosuvastatin alone arm) was 2.13 ng·h/mL, the AUC(0-t) ([2]; both, human, plasma, oral, AUC0−4, rosuvastatin + eltrombopag arm) was 2.1 ng·h/mL and the “Effect of eltrombopag administration on plasma concentrations (in words)” value ([2]; eltrombopag 75 mg daily for 5 days) was “did not lead to corresponding increases”. The “AUC0−4, geometric mean ratio (90% CI) of rosuvastatin + eltrombopag arm to rosuvastatin alone arm” value ([2]; human, in vivo) was 0.98 (0.91–1.07); P = 0.78, the “Cmax, geometric mean ratio (90% CI) of rosuvastatin + eltrombopag arm to rosuvastatin alone arm” value ([2]; human, in vivo) was 1.01 (0.93–1.09); P = 0.96 and the “Food effects, fasted (AUC0−4) vs fed (AUC4−8)” value ([2]; human, in vivo) was “No food effects”. The “Effect on intracellular accumulation of P-gp substrate [3H]digoxin” value (P-gp) was “did not affect”, the “Uptake in BCRP-expressing HEK293 cells compared to same cell line with Ko143” value (BCRP [3]; 10 μM and 30 μM, 30 min) was “significantly reduced” and the BCRP substrate classification (BCRP [3]; HEK293 BCRP cells) was “BCRP substrates”. For the same molecule, the “Baseline concentrations, heterozygous p.Q141K vs homozygous reference allele” value (ABCG2 p.Q141K variant) was “significantly higher” and the OATP1B3 substrate classification (OATP1B3 [4]) was “not substrates”.

For `CC1=NN(c2ccc(C)c(C)c2)C(=O)/C1=N\Nc1cccc(-c2cccc(C(=O)O)c2)c1O` [Eltrombopag], the “Inhibition of hepatic BCRP” value (hepatic BCRP) is given as “does not inhibit”, the IC50 (RFVT1) is given as 44.7 ± 18.3 µM and the IC50 (RFVT3) is given as 26.3 ± 34 µM. For the same molecule, the IC50 (OATP1B3 [5]) was 4 ± 3.1 µM, the IC50 (BCRP [6]) was 4.9 ± 0.6 µM and the IC50 (OATP1B1 [7]) was 1.4 ± 1.2 µM. It also gave an IC50 (RFVT2) of 28.2 ± 15.7 µM.
